What was measured:
P‐glycoprotein = P‐glycoprotein (Homo sapiens, UniProt P08183); assay: Efflux transporter substrate assessment in vitro, P-glycoprotein; format: in vitro ADME
[1] = target: T1, organic cation transporter 1 (Homo sapiens, UniProt O15245); assay: Hepatic uptake transporter substrate assessment, OCT1; format: in vitro ADME
T1 sequence (O15245 1-554): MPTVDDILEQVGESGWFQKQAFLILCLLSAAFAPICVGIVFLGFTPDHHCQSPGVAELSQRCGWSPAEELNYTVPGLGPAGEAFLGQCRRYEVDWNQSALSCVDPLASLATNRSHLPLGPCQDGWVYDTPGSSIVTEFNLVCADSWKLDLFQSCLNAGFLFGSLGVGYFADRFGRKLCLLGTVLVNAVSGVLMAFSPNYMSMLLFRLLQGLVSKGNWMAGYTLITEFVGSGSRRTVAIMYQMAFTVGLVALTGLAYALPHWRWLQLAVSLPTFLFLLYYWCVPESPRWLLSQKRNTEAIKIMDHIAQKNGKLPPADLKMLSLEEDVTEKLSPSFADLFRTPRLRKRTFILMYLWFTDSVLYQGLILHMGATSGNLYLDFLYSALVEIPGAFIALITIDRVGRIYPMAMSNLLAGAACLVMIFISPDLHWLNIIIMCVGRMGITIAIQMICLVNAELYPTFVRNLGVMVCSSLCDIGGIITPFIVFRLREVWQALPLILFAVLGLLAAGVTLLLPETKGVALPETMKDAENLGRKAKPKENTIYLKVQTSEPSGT

[2] = Measured physicochemical properties
[3] = target: T2, organic anion–transporting polypeptide 1B3 (Homo sapiens, UniProt Q9NPD5); assay: Hepatic uptake transporter substrate assessment, OATP1B3; format: in vitro ADME
T2 sequence (Q9NPD5 1-702): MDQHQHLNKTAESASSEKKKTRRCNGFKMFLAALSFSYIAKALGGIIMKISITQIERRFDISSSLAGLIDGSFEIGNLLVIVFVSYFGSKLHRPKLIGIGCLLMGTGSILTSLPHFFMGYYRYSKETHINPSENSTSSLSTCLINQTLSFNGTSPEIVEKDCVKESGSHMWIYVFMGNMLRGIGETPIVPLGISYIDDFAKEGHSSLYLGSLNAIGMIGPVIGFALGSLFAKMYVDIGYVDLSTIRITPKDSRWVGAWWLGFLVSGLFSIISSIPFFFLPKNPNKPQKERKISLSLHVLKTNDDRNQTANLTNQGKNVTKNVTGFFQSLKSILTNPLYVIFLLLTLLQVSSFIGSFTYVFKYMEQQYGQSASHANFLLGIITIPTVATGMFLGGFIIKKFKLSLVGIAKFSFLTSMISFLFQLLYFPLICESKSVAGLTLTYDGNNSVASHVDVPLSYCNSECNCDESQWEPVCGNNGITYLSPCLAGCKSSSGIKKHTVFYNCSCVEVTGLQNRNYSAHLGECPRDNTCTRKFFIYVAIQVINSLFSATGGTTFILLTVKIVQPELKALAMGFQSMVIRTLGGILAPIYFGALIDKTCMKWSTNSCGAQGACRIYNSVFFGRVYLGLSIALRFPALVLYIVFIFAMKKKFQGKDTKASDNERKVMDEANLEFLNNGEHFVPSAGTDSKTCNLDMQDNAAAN

[4] = cited from earlier work
[5] = Clarithromycin interaction study; format: in vivo; details: both, human, plasma, po, 50 mg
[6] = Rifampin interaction study; format: in vivo, human
In short: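 Single oral 200‑mg dose given alone and again with rifampin 600 mg once daily. Plasma levels of parent and active metabolites were measured in both arms, and mean concentration–time profiles are shown with SDs. Cmax and AUC0‑∞ were taken, with Tmax as median (min‑max). The interaction was expressed as with/without‑rifampin ratios of AUC0‑∞ and Cmax.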

[7] = target: T3, organic anion–transporting polypeptide 1B1 (Homo sapiens, UniProt Q9Y6L6); assay: Hepatic uptake transporter substrate assessment, OATP1B1; format: in vitro ADME
T3 sequence (Q9Y6L6 1-691): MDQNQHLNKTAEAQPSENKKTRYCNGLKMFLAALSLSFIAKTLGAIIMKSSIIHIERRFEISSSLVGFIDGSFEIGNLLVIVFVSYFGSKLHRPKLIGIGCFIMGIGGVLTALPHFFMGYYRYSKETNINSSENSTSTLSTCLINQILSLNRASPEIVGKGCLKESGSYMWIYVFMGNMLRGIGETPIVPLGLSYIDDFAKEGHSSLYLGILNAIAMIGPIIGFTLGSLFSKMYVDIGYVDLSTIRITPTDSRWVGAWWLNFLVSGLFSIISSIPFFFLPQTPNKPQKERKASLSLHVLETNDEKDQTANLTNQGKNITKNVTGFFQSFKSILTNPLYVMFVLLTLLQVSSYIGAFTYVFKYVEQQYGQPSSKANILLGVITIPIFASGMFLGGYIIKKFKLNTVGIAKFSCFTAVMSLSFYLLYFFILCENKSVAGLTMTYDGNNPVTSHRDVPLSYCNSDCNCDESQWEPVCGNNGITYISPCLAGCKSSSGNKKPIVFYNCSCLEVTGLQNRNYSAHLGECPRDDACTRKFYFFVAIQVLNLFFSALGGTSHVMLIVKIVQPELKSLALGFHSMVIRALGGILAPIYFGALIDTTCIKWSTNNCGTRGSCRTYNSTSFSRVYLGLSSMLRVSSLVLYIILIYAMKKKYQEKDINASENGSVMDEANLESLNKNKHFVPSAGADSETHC

[8] = Biopharmaceutic properties; format: physicochemical
[9] = Fraction unbound in plasma; format: in vitro ADME; details: human
Absolute bioavailability = format: in vivo; details: human, plasma
CDK4/cyclin D1 = details: read-out: CDK4/cyclin D1 half‐maximal inhibitory concentration, mean ± SD; measured in vitro; cited from earlier work
[10] = target: T4, breast cancer resistance protein (Homo sapiens, UniProt Q9UNQ0); assay: Efflux transporter substrate assessment in vitro, BCRP; format: in vitro ADME
T4 sequence (Q9UNQ0 1-655): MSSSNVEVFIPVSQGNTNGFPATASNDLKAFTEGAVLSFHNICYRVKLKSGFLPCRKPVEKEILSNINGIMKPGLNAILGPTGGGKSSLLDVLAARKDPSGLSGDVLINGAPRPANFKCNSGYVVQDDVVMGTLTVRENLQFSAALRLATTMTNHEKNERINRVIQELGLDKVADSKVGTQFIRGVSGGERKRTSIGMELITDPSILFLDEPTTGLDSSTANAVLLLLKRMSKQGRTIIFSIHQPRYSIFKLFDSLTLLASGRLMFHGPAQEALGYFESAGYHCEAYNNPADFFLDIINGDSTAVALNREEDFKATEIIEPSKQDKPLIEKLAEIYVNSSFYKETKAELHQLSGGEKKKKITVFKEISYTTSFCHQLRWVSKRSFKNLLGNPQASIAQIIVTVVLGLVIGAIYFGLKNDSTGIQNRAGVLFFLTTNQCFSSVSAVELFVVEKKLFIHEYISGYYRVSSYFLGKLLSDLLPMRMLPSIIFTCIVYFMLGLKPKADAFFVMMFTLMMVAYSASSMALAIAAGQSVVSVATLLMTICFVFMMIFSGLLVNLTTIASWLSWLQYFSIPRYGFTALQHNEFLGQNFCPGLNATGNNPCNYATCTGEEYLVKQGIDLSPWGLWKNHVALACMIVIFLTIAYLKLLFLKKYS

[11] = PBPK model input and disposition parameters
[12] = Mass balance study with 14C-labeled abemaciclib; format: in vivo, human
[13] = cited from earlier work; remark: listed apart in the source
[14] = both, human, plasma, po, 200 mg

P‐glycoprotein, sequence (P08183 whole entry): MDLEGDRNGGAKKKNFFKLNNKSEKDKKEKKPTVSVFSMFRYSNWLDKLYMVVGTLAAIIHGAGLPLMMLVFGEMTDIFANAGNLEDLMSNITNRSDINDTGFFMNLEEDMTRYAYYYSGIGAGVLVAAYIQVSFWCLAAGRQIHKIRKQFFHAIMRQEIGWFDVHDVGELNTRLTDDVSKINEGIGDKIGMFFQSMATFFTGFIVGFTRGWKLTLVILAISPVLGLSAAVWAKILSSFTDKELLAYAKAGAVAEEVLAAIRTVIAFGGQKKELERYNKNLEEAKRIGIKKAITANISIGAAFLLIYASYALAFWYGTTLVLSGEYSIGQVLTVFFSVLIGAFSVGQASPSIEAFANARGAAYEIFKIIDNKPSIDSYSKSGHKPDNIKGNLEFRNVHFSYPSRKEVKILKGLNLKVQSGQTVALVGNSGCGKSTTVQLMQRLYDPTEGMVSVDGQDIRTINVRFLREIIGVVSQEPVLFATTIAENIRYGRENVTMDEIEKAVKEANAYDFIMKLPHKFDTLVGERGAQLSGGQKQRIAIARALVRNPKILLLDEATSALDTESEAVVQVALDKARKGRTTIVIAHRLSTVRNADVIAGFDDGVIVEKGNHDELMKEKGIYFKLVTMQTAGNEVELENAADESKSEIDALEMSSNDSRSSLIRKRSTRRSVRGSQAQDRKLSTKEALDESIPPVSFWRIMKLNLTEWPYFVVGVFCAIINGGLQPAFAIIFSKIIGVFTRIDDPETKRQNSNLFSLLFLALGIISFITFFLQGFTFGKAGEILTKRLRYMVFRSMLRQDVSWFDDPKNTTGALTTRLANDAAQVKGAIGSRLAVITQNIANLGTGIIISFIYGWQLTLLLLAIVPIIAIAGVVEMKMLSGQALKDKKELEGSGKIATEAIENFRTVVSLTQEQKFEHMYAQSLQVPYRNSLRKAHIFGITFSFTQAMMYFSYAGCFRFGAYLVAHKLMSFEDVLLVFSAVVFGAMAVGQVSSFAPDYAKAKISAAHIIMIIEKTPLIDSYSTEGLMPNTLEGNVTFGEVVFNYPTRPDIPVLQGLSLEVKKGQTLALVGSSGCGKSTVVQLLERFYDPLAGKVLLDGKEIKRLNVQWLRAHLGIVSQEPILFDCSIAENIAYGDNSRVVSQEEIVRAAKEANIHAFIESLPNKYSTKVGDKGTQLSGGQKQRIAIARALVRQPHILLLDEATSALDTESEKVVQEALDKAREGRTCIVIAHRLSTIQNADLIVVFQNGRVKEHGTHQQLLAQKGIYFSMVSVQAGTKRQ

SMILES: CCN1CCN(Cc2ccc(Nc3ncc(F)c(-c4cc(F)c5nc(C)n(C(C)C)c5c4)n3)nc2)CC1 [Abemaciclib]
- substrate of P‐glycoprotein (P‐glycoprotein): substrate
- substrate of organic cation transporter 1 [1]: not substrates
- logP ([2]; octanol/water): 3.36
- pKa ([2]; pKa 2 (basic)): 4.48
- substrate of organic anion–transporting polypeptide 1B3 [3]: not substrates
- increase of AUC by a high‐fat and high‐calorie meal ([4]; abemaciclib and active species): 9%
- AUC [5]: 2230 ng·h/mL
- Cmax [5]: 70 ng/mL
- Tmax [5]: 4.03 h
- half-life [5]: 28.8 h
- AUC [6, 14]: 4570 ng·h/mL
- Cmax [6, 14]: 134 ng/mL
- Tmax [6, 14]: 8 h
- half-life [6, 14]: 25.2 h
- decrease of AUC ([6]; with rifampin, observed): 95%
- substrate of organic anion–transporting polypeptide 1B1 [7]: not substrates
- permeability (in words) [8]: high permeability
- solubility (in words) [8]: high solubility
- fraction unbound [9]: 0.0557
- half-life (Absolute bioavailability): 29.3 h
- Vd (Absolute bioavailability; iv, 0.4 mg): 8.93 L/kg
- clearance (Absolute bioavailability; iv, 0.4 mg): 400 mL/min
- substrate of breast cancer resistance protein [10]: substrate
- FG in the PBPK model ([11]; 200‐mg dose): 0.74
- FG (fraction escaping first‐pass metabolism in the gut), calculated ([11]; 200‐mg oral dose, equation 5): approximately 0.77
- FH (fraction escaping first‐pass metabolism in the liver) ([11]; 200‐mg oral dose, equations 2-4): 0.64
- percentage of parent in feces ([12]; 14C study): 6.76%
- radioactivity excreted in urine ([12]; human mass balance study): 4%
- CL renal ([12]; human, urine, oral, 150 mg): 16.7 mL/min
- Fa (fraction absorbed) ([12]; oral dose, estimated from mass balance study, equation 1): 0.91

SMILES: COc1ccccc1Oc1c(NS(=O)(=O)c2ccc(C(C)(C)C)cc2)nc(-c2ncccn2)nc1OCCO [Bosentan]
- Cmax ratio with and without ketoconazole ([13]; bosentan 125 mg BID 5 days, ketoconazole 200 mg QD): 1.62

SMILES: Cc1ncc2n1-c1ccc(Cl)cc1C(c1ccccc1F)=NC2 [Midazolam]
- increase in AUC extrapolated to infinity ([13]; IV midazolam with clarithromycin): 3.5 fold

Source: paper PMC7318171 (Journal of Clinical Pharmacology, 2020)
